# Assay results reported in the EternaBench riboswitch data.
# Tested on: MS2 coat protein
# Experiment: apparent Kd, MS2 coat protein; higher = weaker binding; RNA-MaP array; FMN 200 µM where present
# In short: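 Designs on Illumina sequencing-chip clusters, transcribed by stalled E. coli RNA polymerase, were exposed to SNAP-549-labelled MS2 coat protein in doubling steps from 0.7 or 1.5 nM up to 3 µM, without and then with constant ligand. The buffer held 100 mM Tris-HCl pH 7.5, 80 mM KCl, 4 mM MgCl2, BSA, DTT, yeast tRNA and Tween-20. Apparent Kd values are medians of filtered per-cluster binding-curve fits to green signal normalised to red-channel RNA signal and control-cluster median Fmax.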
# [1] = designed as: ON switch for flavin mononucleotide, no ligand
# [2] = ligand present: flavin mononucleotide, designed as: ON switch for flavin mononucleotide
# [3] = designed as: OFF switch for flavin mononucleotide, no ligand
# [4] = ligand present: flavin mononucleotide, designed as: OFF switch for flavin mononucleotide
Sequence,apparent Kd [1] [nM],apparent Kd [2] [nM],apparent Kd [3] [nM],apparent Kd [4] [nM]
AAAAAAAAAACUCAGGAUAUAGAUCGUUGAACAUGAGGAUCACCCAUGUAGUGAAAAGCGAAAAACUAGAAGGGAGGAAAAAAAAA,28.9,19.8,–,–
AAAAAAAAAGUAGAGGAUAUCCGAGUGGUAACAUGAGGAUCACCCAUGUGAAGAAAGGAAGAUGAGGAGAAGGCUACAAAAAAAAA,47.5,21.9,–,–
AAAAAAAAGGGUGAGGAUAUCGAAAAAAAAACAUGAGGAUCACCCAUGUGAAAAAAAAAAAAAUGCGAGAAGGCACUAAAAAAAAA,151,45.6,–,–
AAAAAACAUGAGGAUCACCCAUGUAAAAAAAAUAGAGGAUAUGGGUGAUCCAAAAAAAAACCAGAAGGCUAAAAAA,18.2,16.6,–,–
AAAAAACAUGAGGAUCACCCAUGUAAAAAAAUCACAGGAUAUAAGGUCGCGAAAGCGACCUUAGAAGGGUGAUCCU,20.1,20.1,–,–
AAAAAACAUGAGGAUCACCCAUGUCAGGAUAUCCUAAAAAAAAAAAAAAAAAAAAAAAGGAGAAGGGACAUAAA,–,–,119,309
AAAAAACAUGAGGAUCACCCAUGUCAGGAUAUCUGGAGAAACGGAAAGAAAAAGAAACGGAGAAGGGACAUAAA,–,–,41.1,48
AAAAAACAUGAGGAUCACCCAUGUCUUCGGACAUGAGGAUAUGUACAGACUUCGGUCUGUACAGAAGGCAUGUCAA,166,23.2,–,–
AAAAAACAUGAGGAUCACCCAUGUGAGGAUAUCACUAGUCAGUCCUCAGAGUGAGUACUGAGAAGGCACAUAAA,–,–,86.9,54.3
AAAAAACAUGAGGAUCACCCAUGUGAGGAUAUCUGUAUCCAAAAGGAAGUGUAGGAUCAGAGAAGGCACUAGGA,–,–,68.1,123
AAAAAGCGAGGAUAUACAUGAGGAUCACCCAUGUCAAAAAAAUAGAAAAAAAUAAAAAGUAGAAGGCGCAAAAA,–,–,58.8,58.4
AAAAAGCGAGGAUAUGCAUAAGGACCCGGGAGGGAAAUCAAACAUGAGGAUCACCCAUGUAGAAGGCGCAAAAA,–,–,16.1,23.3
AAAAAGGGAGGAUAUACAUGAGGAUCACCCAUGUAAAAAAAAACAAAAAAAAAAAAAAGUAGAAGGCCCAAAAA,–,–,54.8,47.8
AAAAAGGUAGGAUAUACGAGGAGAAAUAAUAAAUAAAUAAAACAUGAGGAUCACCCAUGUAGAAGGACCAAAAA,–,–,26.1,26.8
AAAAAGUCAGGAUAUACAUGAGGAUCACCCAUGUAAAAAAAAGGGAAAAAAAAAAAGGGUAGAAGGGACGAAAA,–,–,37.8,33
AAAAAUGGAGGAUAUACAUGAGGAUCACCCAUGUGUGGCUAUACUAUGUGCUCUUCAGGUAGAAGGCCAAAAAA,–,–,42.6,201
AAAACACAUGAGGAUCACCCAUGUGAGGAUAUGUUCAUUGUGAGCAAACUUAUGAUGAACAGAAGGCACAUAAA,–,–,45.5,50.7
AAAACAUGAGGAUCACCCAUGUAAAGAUCAGUUAAUAGAGGUGAGGAUAUACGAACUUAAAGGUAGUAGAAGGCACUGGGUACA,35.9,30,–,–
AAAACAUGAGGAUCACCCAUGUAAAGAUCGGUUAAUAGAGGUGAGGAUAUACGAACUUUUGGGUAGUAGAAGGCACUGGGUACA,58.1,44,–,–

Sequence,apparent Kd [1] [nM],apparent Kd [2] [nM],apparent Kd [3] [nM],apparent Kd [4] [nM]
AAAACGUGAGGAUAUCCAAUAUAUGACAUGAGGAUCACCCAUGUUUCCACUCGUACCUCCGGAGAAGGCACAAUUU,–,–,51.2,41.7
AAAAUCAAAUCAGGAUAUUCAUACACUACAUACGGAGAAGGGAUACAAUCAUGAGGACAUGAGGAUCACCCAUGUUGUGACCAU,102,54.8,–,–
AAAAUCAAUGCAGGAUAUACAUGAGGAUCACCCAUGUAGGUUGACCCUAAUACGGGCGAUUUGCAGUAGAAGGGCAAGAAGAAA,–,–,50.7,63.4
AAAAUCUAUACAGGAUAUCCAUACGCUGCAUACGGAGAAGGGUAACAAUCAUGAGGACAUGAGGAUCACCCAUGUUGUGACCAU,232,76.1,–,–
AAACACAAACAUGAGGAUCACCCAUGUUAUGAAAAUACUGGGAGAAGGGCGAUUGCAAAGCAAUCGCAGGAUAUUCGUAUUGUG,76.7,16.1,–,–
AAACACGGACAUGAGGAUCACCCAUGUGGCGAAAGCCUUGGAAGAAGGCCGAUUGCAAAGCAAUCGGAGGAUAUUCAUACCGUG,–,5.57,–,–
AAACAUGUCCGAGGAUAUCUGGAAACAUUUUCAAGAGAAGGCGGACAUGAGGAUCACCCAUGUCUCUCCUCAUCAAAUCCAAGC,–,–,8.2,44.9
AAACAUGUCCGAGGAUAUCUGGAAACAUUUUCAAGAGAAGGCGGACAUGAGGAUCACCCAUGUCUCUCCUCAUCAACUACAAAC,–,–,8.57,53.2
AAACAUGUCCGAGGAUAUCUGGAAAUAUUUCCAAGAGAAGGCGGACAUGAGGAUCACCCAUGUCUCUCCUCAUCAAAUCCAAGU,–,–,9.36,73.3
AAACCGUGUGGAGGAUAUGCAGUUGAGGUGAGGCGGCAGCUCUAUACGACAGCAGAAGGCCACAUGAGGAUCACCCAUGUAGGU,–,–,107,326
AAACUCAUUGUCAGGAUAUGUAUUGAAGGAAUCGGACAGAAGGGACAUGAGGAUCACCCAUGUUACUAAGACCC,–,–,25.9,74.3
AAAGACAGACAUGAGGAUCACCCAUGUUAUGAAGAUACUGGGAGAAGGGCGAUUGCAAAGCAAUCGCAGGAUAUUCGUAUUGUC,92.2,15.6,–,–
AAAGCUGAAGGAUAUACUUGGAAAAAAAAAAAAAAAAAAAAACAUGAGGAUCACCCAUGUAGAAGGUCAGAUAA,–,–,48.2,39.8
AAAGGAUCAGGAUAUGCGUGGAAAAAGUGUAUUCAAAAAAAACAUGAGGAUCACCCAUGUAGAAGGGAUCCAAA,–,–,182,657
AAAGGCCGAGGAUAUACAUGAGGAUCACCCAUGUGGACUCUGCAGAAUUGAUACCUAGGUAGAAGGUGGACCGG,–,–,14.9,15.2
AAAGGUUGAGGAUAUGCGUGGAAAAAGUGUAUUCAAAAAAAACAUGAGGAUCACCCAUGUAGAAGGCGACCAAA,–,–,93.6,245
AAAGUCUAUUGAGGAUAUCGUUAUCAAAGAUAAUGAGAAGGCAAACAAUCAUGAGGACAUGAGGAUCACCCAUGUUGUGACCAU,22.3,13.4,–,–
AAAUAACAUGAGGAUCACCCAUGUCCGCGCCAUCAAGGAUAUGGGUGCCGGCUAGGUCAGCUAGAAGGUGGUGGUG,28.8,34.5,–,–
AAAUAACAUGUAGGAUAUGCAGCAUUAACCAUCGCAGAAGGACAUGAGGAUCACCCAUGUGGCGAUACAAUGCAAUAAGGGAAU,–,–,16.2,40.7

Sequence,apparent Kd [1] [nM],apparent Kd [2] [nM],apparent Kd [3] [nM],apparent Kd [4] [nM]
AAAUAGCGAGGAUAUACAUGAGGAUCACCCAUGUGGACUGAUGUAGCAUGUUUCAGUGGUAGAAGGUGCUCAAA,–,–,112,100
AAAUAGCUUGAGGAUAUUGGAUUGGAUUCAGUGCGAGAAGGCAAGACAUGAGGAUCACCCAUGUUGUGUUGGGA,–,–,47.2,90
AAAUAUAAUGAGGAUAUCGUACUGGAUAUAGUGCGAGAAGGCAUUACAUGAGGAUCACCCAUGUUUUGUUGGGA,–,–,30.8,89.5
AAAUCUUACGAAGGAUAUACAAACAUGAGGAUCACCCAUGUGUGUUUCGUGUAACUGAAAUUCGGGUAGAAGGUCGUAGACAUA,–,–,24.3,15
AAAUUAGUUGUAGGAUAUCGGUCGAACAUCUCACGAGAAGGGCAACAUGAGGAUCACCCAUGUAGGUCGCCUACGUAAGAUCGC,–,–,5.84,6.71
AAAUUGACGGGACAUGAGGAUCACCCAUGUGCUAGCCGGACCAGAAGGGCAGCCGGCACGUGGUUGCAGGAUAUGGCCGUCGCA,154,151,–,–
AAAUUGCUAGAGGAUAUCGGAUAGGAUCUAUUGCGAGAAGGUUGGACAUGAGGAUCACCCAUGUUCUGUUGGGA,–,–,25.8,25.8
AAAUUGGUAGAGGAUAUCGGAUAGGAUUUAUUGCGAGAAGGCUGCACAUGAGGAUCACCCAUGUUCUGUUGGGA,–,–,201,280
AAAUUUAACGAAGGAUAUACUAACAUGAGGAUCACCCAUGUGUGCUUCGUGUUGCUGAAAUUCGGGUAGAAGGUCGUAUACAUA,–,–,54.8,145
AAAUUUAACGAAGGAUAUGCUGACAUGAGGAUCACCCAUGUGUGCCUUGUGUUACUGACUCGGAAGCAGAAGGUCGUAUACAUA,–,–,400,552
AAAUUUAACGAAGGAUAUGGUUACAUGAGGAUCACCCAUGUGUGCCUUGUGAUUUUGUUUAAGUUCCAGAAGGUCGUAUACAUA,–,–,26.4,168
AACAAGCAAGGAUAUACAUGAGGAUCACCCAUGUCGUCUAAACGUACAUGCUACUCUUGUAGAAGGUGCAAAAU,–,–,129,537
AACAGCUCGUCAGGAUAUAUUAUAUUUAUAUGGCUGAAUGUACAUGAGGAUCACCCAUGUAGUUUGUAGAAGGGACGAGCUGAA,–,–,11.6,18.9
AACAGGACAGGAUAUACAUGAGGAUCACCCAUGUGAGAAUUAAGCAGCGUACCACACAGUAGAAGGGUCAUGGA,–,–,46.7,40
AACAGGUUCACAUGAGGAUCACCCAUGUUAGCCUAACGUAGGAGAAGGGCGGUAGCUGGGCUGACGUAGGAUAUCCUACUGUGA,10,5.79,–,–
AACAGUACAGGAUAUACAUGAGGAUCACCCAUGUGAAGAAUAAGUGGCGUACCACAAAGUAGAAGGGUACUGGA,–,–,29.3,120
AACAGUACAGGAUAUACAUGAGGAUCACCCAUGUGAGCUUUAAGUGCCGUAGCACAAAGUAGAAGGGUACUGGA,–,–,24.4,91.8
AACAGUAGAGGAUAUACAUGAGGAUCACCCAUGUGAUAAUUACGUGGCGUACCACGAUGUAGAAGGCUACUGGA,–,–,144,36.2
